Data published in ChEMBL document CHEMBL3124772, “Design, synthesis, and evaluation of conformationally restricted acetanilides as potent and selective β3 adrenergic receptor agonists for the treatment of overactive bladder” (J Med Chem, 2014).

Columns and labels:
Plasma [1] = assay: Unbound plasma concentration in acetic acid-induced Sprague-Dawley rat bladder hyperactivity model at 10 mg/kg, iv administered as 1 to 2 hrs infusion; format: ADME, organism-based; set-up: dose 10 mg/kg, route intravenous; settings: in vivo
Plasma [2] = assay: Unbound plasma concentration in acetic acid-induced Sprague-Dawley rat bladder hyperactivity model at 3 mg/kg, iv administered as 1 to 2 hrs infusion; format: ADME, organism-based; set-up: dose 3 mg/kg, route intravenous; settings: in vivo
Plasma [3] = assay: Unbound plasma concentration in acetic acid-induced Sprague-Dawley rat bladder hyperactivity model at 1 mg/kg, iv administered as 1 to 2 hrs infusion; format: ADME, organism-based; set-up: dose 1 mg/kg, route intravenous; settings: in vivo
Rattus norvegicus [4] = assay: Reduction of micturition pressure in iv dosed acetic acid-induced Sprague-Dawley rat bladder hyperactivity model administered as 1 to 2 hrs infusion; format: functional, organism-based
Rattus norvegicus [5] = assay: Reduction of micturition pressure at 27 uM unbound plasma level in acetic acid-induced Sprague-Dawley rat bladder hyperactivity model at 10 mg/kg, iv administered as 1 to 2 hrs infusion relative to vehicle-treated control; format: functional; set-up: scale not given: the % may be the effect or the level left
[6] = molecular target: Beta-3 adrenergic receptor (Macaca mulatta) (UniProt Q28524); assay: Agonist activity at rhesus monkey beta-3 adrenergic receptor expressed in CHO cells assessed as increase in intracellular cAMP accumulation at 10^-10 to 10^-5 M after 30 mins by time-resolved fluorescence assay relative to R-(-)isoproterenol; format: functional, cell-based
In short: (§1)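 CHO cells stably transfected with cloned β3-AR, harvested after 3 days subculture with enzyme-free dissociation, 6000 cells in HBSS with 5 mM HEPES, 0.1% BSA and 0.6 mM IBMX. Ligand at 10⁻¹⁰ to 10⁻⁵ M final, 30 min room temperature with labeled cAMP antibody; LANCE TR-FRET read after 1 h detection, cAMP from standard curve.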

[7] = molecular target: Beta-3 adrenergic receptor (Macaca mulatta, UniProt Q28524); assay: Agonist activity at rhesus monkey beta-3 adrenergic receptor expressed in CHO cells assessed as increase in intracellular cAMP accumulation after 30 mins by time-resolved fluorescence assay; format: functional, cell-based; in short: as §1
[8] = molecular target: Beta-3 adrenergic receptor (Canis lupus familiaris) (UniProt O02662); assay: Agonist activity at dog beta-3 adrenergic receptor expressed in CHO cells assessed as increase in intracellular cAMP accumulation at 10^-10 to 10^-5 M after 30 mins by time-resolved fluorescence assay relative to R-(-)isoproterenol; format: functional, cell-based; in short: as §1
[9] = molecular target: Beta-3 adrenergic receptor (Canis lupus familiaris, UniProt O02662); assay: Agonist activity at dog beta-3 adrenergic receptor expressed in CHO cells assessed as increase in intracellular cAMP accumulation after 30 mins by time-resolved fluorescence assay; format: functional, cell-based; in short: as §1
[10] = molecular target: Beta-3 adrenergic receptor (Rattus norvegicus) (UniProt P26255); assay: Agonist activity at rat beta-3 adrenergic receptor expressed in CHO cells assessed as increase in intracellular cAMP accumulation at 10^-10 to 10^-5 M after 30 mins by time-resolved fluorescence assay relative to R-(-)isoproterenol; format: functional, cell-based; in short: as §1
[11] = molecular target: Beta-3 adrenergic receptor (Rattus norvegicus, UniProt P26255); assay: Agonist activity at rat beta-3 adrenergic receptor expressed in CHO cells assessed as increase in intracellular cAMP accumulation after 30 mins by time-resolved fluorescence assay; format: functional, cell-based; in short: as §1
[12] = Lipophilicity, log D of the compound at pH 7.3; format: physicochemical; settings: buffer
[13] = Intrinsic clearance in monkey liver microsomes; format: ADME, Macaca mulatta, Microsome; settings: rhesus monkey, read-out: CLH
[14] = Intrinsic clearance in dog liver microsomes; format: ADME, Canis lupus familiaris; settings: read-out: CLH
Homo sapiens = organism: Homo sapiens; assay: Selectivity ratio of IC50 for human SERT to EC50 for human beta-3 adrenergic receptor
[15] = Intrinsic clearance in human liver microsomes; format: ADME; settings: read-out: CLH
[16] = molecular target: Sodium-dependent serotonin transporter (Homo sapiens, UniProt P31645); assay: Inhibition of human SERT expressed in HEK293 cells incubated for 30 mins prior to fluorescent substrate addition measured after 30 mins by fluorescent dye uptake assay; format: cell-based
In short: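 HEK293 stably expressing human SERT, 20000 cells/well plated overnight at 37 °C, then in HBSS with 20 mM HEPES and 0.1% BSA. Compound added from 100× DMSO stock, 30 min at 37 °C, then fluorescent transporter substrate for 30 more min. Fluorescence read at 440/520 nm, normalized to DMSO (0%) and 10 μM fluoxetine (100%), four-parameter fit for IC50.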

[17] = molecular target: Sodium channel protein type 5 subunit alpha (Homo sapiens, UniProt Q14524); assay: Inhibition of human NaV1.5
[18] = molecular target: Voltage-dependent L-type calcium channel subunit alpha-1C (Homo sapiens, UniProt Q13936); assay: Displacement of [3H]-diltiazem from human CaV1.2
Cytochrome P450 3A4 = Cytochrome P450 3A4 (Homo sapiens, UniProt P08684); assay: Inhibition of CYP3A4 in human liver microsomes assessed as testosterone 6beta-hydroxylation; format: ADME
Cytochrome P450 2D6 = Cytochrome P450 2D6 (Homo sapiens, UniProt P10635); assay: Inhibition of CYP2D6 in human liver microsomes assessed as dextromethorphan O-demethylation; format: ADME
Cytochrome P450 2C9 = Cytochrome P450 2C9 (Homo sapiens, UniProt P11712); assay: Inhibition of CYP2C9 in human liver microsomes assessed as diclofenac alpha'-hydroxylation; format: ADME
[19] = Apparent permeability in MDCK2 cells; format: ADME, cell-based, Canis lupus familiaris, MDCK-II; settings: dog, MDCK
[20] = Intrinsic clearance in rat liver microsomes; format: ADME; settings: read-out: CLH
[21] = molecular target: Voltage-gated inwardly rectifying potassium channel KCNH2 (Homo sapiens, UniProt Q12809); assay: Inhibition of human ERG
[22] = Fraction unbound in rhesus monkey plasma at 1 mg/kg, iv and 2 mg/kg, po; format: ADME, organism-based, Macaca mulatta
[23] = Fraction unbound in Beagle dog plasma at 1 mg/kg, iv and 2 mg/kg, po; format: ADME, organism-based, Canis lupus familiaris
[24] = Fraction unbound in Sprague-Dawley rat plasma at 1 mg/kg, iv and 2 mg/kg, po; format: ADME, organism-based; settings: Sprague-Dawley, plasma
[25] = Oral bioavailability in Beagle dog at 2 mg/kg; format: ADME, organism-based, Canis lupus familiaris; settings: in vivo
[26] = Oral bioavailability in rhesus monkey at 2 mg/kg; format: ADME, organism-based, Macaca mulatta; settings: in vivo
[27] = Oral bioavailability in Sprague-Dawley rat at 2 mg/kg; format: ADME, organism-based; settings: in vivo
[28] = Half life in Beagle dog at 1 mg/kg, iv and 2 mg/kg, po; format: ADME, organism-based, Canis lupus familiaris; settings: in vivo
[29] = Half life in rhesus monkey at 1 mg/kg, iv and 2 mg/kg, po; format: ADME, organism-based, Macaca mulatta; settings: in vivo
[30] = Half life in Sprague-Dawley rat at 1 mg/kg, iv and 2 mg/kg, po; format: ADME, organism-based; settings: in vivo
[31] = Plasma clearance in Beagle dog at 1 mg/kg, iv and 2 mg/kg, po; format: ADME, organism-based, Canis lupus familiaris
[32] = Plasma clearance in rhesus monkey at 1 mg/kg, iv and 2 mg/kg, po; format: ADME, organism-based, Macaca mulatta
[33] = Plasma clearance in Sprague-Dawley rat at 1 mg/kg, iv and 2 mg/kg, po; format: ADME, organism-based
[34] = molecular target: Beta-2 adrenergic receptor (Homo sapiens, UniProt P07550); assay: Displacement of [125I]-cyanopindolol from recombinant human beta-2 adrenergic receptor expressed in CHO cell membranes after 1 hr by scintillation counting analysis
[35] = molecular target: Beta-1 adrenergic receptor (Homo sapiens, UniProt P08588); assay: Displacement of [125I]-cyanopindolol from recombinant human beta-1 adrenergic receptor expressed in CHO cell membranes after 1 hr by scintillation counting analysis
[36] = molecular target: T1, Beta-3 adrenergic receptor (Homo sapiens, UniProt P13945); assay: Agonist activity at human beta-3 adrenergic receptor expressed in CHO cells assessed as increase in intracellular cAMP accumulation at 10^-10 to 10^-5 M after 30 mins by time-resolved fluorescence assay relative to R-(-)isoproterenol; format: functional, cell-based; in short: as §1
[37] = molecular target: T1, Beta-3 adrenergic receptor; assay: Agonist activity at human beta-3 adrenergic receptor expressed in CHO cells assessed as increase in intracellular cAMP accumulation after 30 mins by time-resolved fluorescence assay; format: functional, cell-based; in short: as §1

Sequence of Sodium channel protein type 5 subunit alpha (Q14524 whole entry): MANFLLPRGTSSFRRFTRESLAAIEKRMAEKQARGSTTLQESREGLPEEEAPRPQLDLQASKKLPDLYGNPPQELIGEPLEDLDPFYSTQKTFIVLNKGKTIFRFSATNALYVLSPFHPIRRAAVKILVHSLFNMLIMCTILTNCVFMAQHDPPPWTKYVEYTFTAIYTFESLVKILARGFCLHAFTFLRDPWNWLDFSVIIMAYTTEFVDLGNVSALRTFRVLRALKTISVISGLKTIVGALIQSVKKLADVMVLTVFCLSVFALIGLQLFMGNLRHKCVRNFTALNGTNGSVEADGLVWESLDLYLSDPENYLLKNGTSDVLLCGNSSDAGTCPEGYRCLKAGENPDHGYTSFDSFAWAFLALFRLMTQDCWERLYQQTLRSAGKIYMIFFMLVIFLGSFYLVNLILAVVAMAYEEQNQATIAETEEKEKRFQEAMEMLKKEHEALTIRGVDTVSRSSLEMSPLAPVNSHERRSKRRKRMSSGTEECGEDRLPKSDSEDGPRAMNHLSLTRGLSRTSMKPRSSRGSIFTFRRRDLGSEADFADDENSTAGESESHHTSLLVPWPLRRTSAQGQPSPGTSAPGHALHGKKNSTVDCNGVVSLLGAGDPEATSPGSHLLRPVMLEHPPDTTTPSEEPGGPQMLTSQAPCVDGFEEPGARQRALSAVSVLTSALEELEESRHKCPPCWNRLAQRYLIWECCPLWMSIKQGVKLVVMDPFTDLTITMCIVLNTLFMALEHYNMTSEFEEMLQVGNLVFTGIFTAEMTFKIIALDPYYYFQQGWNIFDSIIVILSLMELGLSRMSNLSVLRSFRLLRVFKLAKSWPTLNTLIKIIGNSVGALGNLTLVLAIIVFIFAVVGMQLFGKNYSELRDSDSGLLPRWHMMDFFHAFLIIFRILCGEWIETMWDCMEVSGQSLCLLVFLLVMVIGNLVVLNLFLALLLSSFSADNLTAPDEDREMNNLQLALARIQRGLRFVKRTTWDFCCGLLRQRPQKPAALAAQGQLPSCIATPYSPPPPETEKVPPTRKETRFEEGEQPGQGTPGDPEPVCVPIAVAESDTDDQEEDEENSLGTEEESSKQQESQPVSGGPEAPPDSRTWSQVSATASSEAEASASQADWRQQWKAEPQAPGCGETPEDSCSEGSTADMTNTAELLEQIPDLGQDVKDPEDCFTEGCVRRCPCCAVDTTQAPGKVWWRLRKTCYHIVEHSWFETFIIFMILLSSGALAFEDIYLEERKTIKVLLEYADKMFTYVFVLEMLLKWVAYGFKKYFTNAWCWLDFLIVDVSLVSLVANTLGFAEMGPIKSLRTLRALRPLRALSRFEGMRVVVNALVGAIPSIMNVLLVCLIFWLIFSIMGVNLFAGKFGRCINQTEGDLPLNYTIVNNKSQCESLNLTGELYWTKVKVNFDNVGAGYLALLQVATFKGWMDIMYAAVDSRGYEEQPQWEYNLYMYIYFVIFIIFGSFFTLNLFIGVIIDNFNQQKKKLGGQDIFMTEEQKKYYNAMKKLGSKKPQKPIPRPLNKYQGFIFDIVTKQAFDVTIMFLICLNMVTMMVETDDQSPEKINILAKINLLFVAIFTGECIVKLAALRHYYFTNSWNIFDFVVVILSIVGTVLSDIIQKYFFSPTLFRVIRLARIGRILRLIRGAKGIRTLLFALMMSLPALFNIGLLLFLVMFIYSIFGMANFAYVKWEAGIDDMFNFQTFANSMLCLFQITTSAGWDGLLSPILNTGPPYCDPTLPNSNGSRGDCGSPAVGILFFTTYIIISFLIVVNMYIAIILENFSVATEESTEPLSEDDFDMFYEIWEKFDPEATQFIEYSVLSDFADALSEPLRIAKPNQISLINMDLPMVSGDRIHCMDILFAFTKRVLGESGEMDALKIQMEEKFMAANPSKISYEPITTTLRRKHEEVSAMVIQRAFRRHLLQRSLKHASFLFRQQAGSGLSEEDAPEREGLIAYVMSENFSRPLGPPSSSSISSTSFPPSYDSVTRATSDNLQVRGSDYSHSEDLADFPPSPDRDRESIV
Sequence of Beta-1 adrenergic receptor (P08588 whole entry): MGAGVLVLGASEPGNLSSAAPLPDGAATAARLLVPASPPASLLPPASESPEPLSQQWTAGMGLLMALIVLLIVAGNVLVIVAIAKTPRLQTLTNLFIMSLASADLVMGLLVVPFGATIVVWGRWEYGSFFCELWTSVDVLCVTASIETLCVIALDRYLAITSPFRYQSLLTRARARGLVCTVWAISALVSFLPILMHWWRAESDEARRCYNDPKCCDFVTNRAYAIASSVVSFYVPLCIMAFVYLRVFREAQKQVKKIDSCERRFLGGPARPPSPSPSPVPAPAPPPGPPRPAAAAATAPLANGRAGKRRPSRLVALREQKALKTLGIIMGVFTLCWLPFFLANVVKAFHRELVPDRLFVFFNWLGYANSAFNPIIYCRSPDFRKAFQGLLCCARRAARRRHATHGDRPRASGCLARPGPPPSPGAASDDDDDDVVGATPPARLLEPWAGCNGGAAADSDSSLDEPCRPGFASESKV
Sequence of Beta-3 adrenergic receptor (Rattus norvegicus, UniProt P26255) (P26255 whole entry): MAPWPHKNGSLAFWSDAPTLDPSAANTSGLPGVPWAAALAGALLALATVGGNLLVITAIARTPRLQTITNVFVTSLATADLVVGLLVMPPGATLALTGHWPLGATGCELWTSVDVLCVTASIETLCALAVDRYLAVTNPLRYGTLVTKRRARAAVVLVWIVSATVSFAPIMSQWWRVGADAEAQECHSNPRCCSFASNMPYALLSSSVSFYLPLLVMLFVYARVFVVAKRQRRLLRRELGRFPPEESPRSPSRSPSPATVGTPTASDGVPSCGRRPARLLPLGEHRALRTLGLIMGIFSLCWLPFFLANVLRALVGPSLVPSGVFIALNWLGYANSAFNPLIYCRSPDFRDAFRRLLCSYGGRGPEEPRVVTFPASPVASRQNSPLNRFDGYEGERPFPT
Sequence of Beta-3 adrenergic receptor (Rattus norvegicus) (P26255 whole entry): as above
Sequence of Voltage-gated inwardly rectifying potassium channel KCNH2 (Q12809 whole entry): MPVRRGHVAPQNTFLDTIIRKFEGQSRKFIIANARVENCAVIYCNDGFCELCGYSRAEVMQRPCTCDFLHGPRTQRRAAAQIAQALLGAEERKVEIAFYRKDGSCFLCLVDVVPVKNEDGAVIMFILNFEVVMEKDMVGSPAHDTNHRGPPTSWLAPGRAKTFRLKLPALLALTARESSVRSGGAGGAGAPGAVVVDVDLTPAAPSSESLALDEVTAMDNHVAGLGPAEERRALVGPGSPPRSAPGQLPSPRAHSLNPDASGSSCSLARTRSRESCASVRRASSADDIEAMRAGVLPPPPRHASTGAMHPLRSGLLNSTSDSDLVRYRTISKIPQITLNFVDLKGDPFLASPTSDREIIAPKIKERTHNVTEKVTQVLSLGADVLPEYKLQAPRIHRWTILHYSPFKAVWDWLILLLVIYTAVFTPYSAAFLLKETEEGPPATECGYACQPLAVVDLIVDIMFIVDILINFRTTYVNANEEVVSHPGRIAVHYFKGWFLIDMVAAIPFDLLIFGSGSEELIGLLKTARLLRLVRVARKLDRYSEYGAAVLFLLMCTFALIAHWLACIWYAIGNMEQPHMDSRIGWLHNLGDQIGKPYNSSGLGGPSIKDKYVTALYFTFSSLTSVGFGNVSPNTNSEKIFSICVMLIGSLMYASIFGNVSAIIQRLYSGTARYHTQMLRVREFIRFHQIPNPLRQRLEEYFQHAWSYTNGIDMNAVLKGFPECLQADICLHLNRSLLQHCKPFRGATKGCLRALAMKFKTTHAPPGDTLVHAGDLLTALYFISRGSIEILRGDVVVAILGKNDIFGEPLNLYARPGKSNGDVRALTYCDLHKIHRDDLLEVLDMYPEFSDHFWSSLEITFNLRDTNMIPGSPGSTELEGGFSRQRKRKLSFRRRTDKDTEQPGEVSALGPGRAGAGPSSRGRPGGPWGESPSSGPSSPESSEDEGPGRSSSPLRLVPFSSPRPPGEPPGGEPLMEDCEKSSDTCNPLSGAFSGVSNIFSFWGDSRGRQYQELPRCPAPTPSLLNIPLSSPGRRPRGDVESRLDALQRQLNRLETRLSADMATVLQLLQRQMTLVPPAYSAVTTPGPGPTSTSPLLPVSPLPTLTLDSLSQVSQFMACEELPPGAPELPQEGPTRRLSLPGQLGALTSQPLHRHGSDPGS
Sequence of Sodium-dependent serotonin transporter (P31645 whole entry): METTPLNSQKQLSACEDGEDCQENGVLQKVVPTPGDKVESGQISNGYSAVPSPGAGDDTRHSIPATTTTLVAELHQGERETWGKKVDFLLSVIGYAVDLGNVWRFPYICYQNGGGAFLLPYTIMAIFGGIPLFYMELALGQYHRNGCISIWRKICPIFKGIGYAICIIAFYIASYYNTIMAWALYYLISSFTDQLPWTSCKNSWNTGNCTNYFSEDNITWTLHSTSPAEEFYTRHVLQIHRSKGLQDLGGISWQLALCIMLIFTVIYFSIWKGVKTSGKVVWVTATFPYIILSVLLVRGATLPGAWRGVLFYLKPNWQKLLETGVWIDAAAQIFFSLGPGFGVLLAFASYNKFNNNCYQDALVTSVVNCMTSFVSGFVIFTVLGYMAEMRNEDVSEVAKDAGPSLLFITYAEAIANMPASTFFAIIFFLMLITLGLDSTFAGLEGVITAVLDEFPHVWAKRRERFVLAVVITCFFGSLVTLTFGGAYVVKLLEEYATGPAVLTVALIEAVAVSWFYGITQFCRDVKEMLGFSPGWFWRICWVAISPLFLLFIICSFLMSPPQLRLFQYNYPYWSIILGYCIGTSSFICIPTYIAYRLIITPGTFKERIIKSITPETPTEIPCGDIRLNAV

With `O=C(Nc1ccc(C[C@@H]2CC[C@H]([C@H](O)c3cccnc3)N2)cc1)[C@@H]1CCc2ccnn21` the “Cp(f)” value (Plasma [1]) was 26.8 µM, the “Cp(f)” value (Plasma [2]) was 7.6 µM and the “Cp(f)” value (Plasma [3]) was 2 µM. The Activity (Rattus norvegicus [4]) was “Dose-dependent effect”, the Activity (Rattus norvegicus [5]) was 69% and the Activity [6] was 93%. The EC50 [7] was 4.7 nM, the Activity [8] was 86% and the EC50 [9] was 22 nM. For the same compound, the Activity [10] was 98%, the EC50 [11] was 434 nM and the logD [12] was 0.9. For the same compound, the CLint scaled [13] was 261 mL/min/kg, the CLint scaled [14] was 31 mL/min/kg and the Ratio IC50/EC50 (Homo sapiens) was 243. The CLint scaled [15] was 19 mL/min/kg, the IC50 [16] was 898 nM and the IC50 [17] was over 30000 nM. The IC50 [18] was over 30000 nM, the IC50 (Cytochrome P450 3A4) was over 100000 nM and the IC50 (Cytochrome P450 2D6) was over 100000 nM. It also gave an IC50 (Cytochrome P450 2C9) of over 100000 nM, a Papp [19] of 6 ×10⁻⁶ cm/s and a CLint scaled [20] of 55 mL/min/kg. It also gave an IC50 [21] of over 30000 nM, a fraction unbound [22] of 1 and a fraction unbound [23] of 0.7. It also gave a fraction unbound [24] of 0.36, a bioavailability [25] of 100% and a bioavailability [26] of 11%. For the same compound, the bioavailability [27] was 35%, the half-life [28] was 8 h and the half-life [29] was 4 h. The half-life [30] was 3 h, the clearance [31] was 34 mL/min/kg and the clearance [32] was 36 mL/min/kg. For the same compound, the clearance [33] was 24 mL/min/kg, the IC50 [34] was over 20000 nM and the IC50 [35] was over 20000 nM. For the same compound, the Activity [36] was 84% and the EC50 [37] was 3.7 nM.
